# Source: ChEMBL document CHEMBL1153087, “Synthesis of 4-thiophen-2'-yl-1,4-dihydropyridines as potentiators of the CFTR chloride channel” (Bioorg Med Chem, 2009)
# Activity calls are given as the source filed them. No cut-off for these calls is given here.
# Experiments:
# Type in all cases: cell-based
# FRT = experiment: Potentiation of CFTR deltaF508 mutant expressed in FRT cells coexpressing halide sensitive YFP-H148Q/I152L mutant protein assessed as channel activation by iodide influx assay
# How it was run: (§1)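 FRT cells stably co-expressing ΔF508-CFTR and YFP-H148Q/I152L, held 20–24 h at 27 °C and assayed 48 h after plating. PBS wash, then 30 min with forskolin plus compound. 14-s YFP read (ex 500, em 535 nm) around iodide injection (100 mM final). Initial slope dF/dt extrapolated by exponential fit of final 10 s. Dose–response Hill fit gave apparent Kd and maximal effect.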
# [1] = Binding affinity to CFTR deltaF508 mutant expressed in FRT cells coexpressing halide sensitive YFP-H148Q/I152L mutant protein by iodide influx assay; how it was run: as §1
# [2] = target: Voltage-gated L-type calcium channel (Rattus norvegicus, UniProt P22002+Q02485+P27732); experiment: Inhibition of L-VDCC in rat H9C2 cells assessed as effect on calcium level by Fluo-4 fluorescence assay
Structure (SMILES),Activity (FRT),Kd [1],pKd [1],inhibition (INH) [2]
C=CCOC(=O)C1=C(C)NC(C)=C(C(=O)OCC=C)C1c1sccc1C,Active,1 µM,6,–
CC1=C(C(=O)OCc2ccccc2)C(c2ccc([N+](=O)[O-])s2)C(C(=O)OCc2ccccc2)=C(C)N1,–,13.1 µM,4.88,–
COC(=O)C1=C(C)NC(C)=C(C(=O)OC)C1c1ccc(C)s1,Active,6 µM,5.22,Not Active
C=CCOC(=O)C1=C(C)NC(C)=C(C(=O)OCC=C)C1c1ccc([N+](=O)[O-])s1,–,3.8 µM,–,–
CCOC(=O)C1=C(C)NC(C)=C(C(=O)OCC)C1c1sccc1C,–,5.7 µM,5.24,–
C=CCOC(=O)C1=C(C)NC(C)=C(C(=O)OCC=C)C1c1cc(-c2ccccc2)cs1,Active,1.5 µM,5.82,–
CC1=C(C(=O)OCc2ccccc2)C(c2sccc2C)C(C(=O)OCc2ccccc2)=C(C)N1,Active,0.7 µM,6.15,–
C=CCOC(=O)C1=C(C)NC(C)=C(C(=O)OCC)C1c1sccc1C (stereo unspecified),–,0.3 µM,6.52,Active
COC(=O)CSc1ccsc1C1C(C(=O)OCc2ccccc2)=C(C)NC(C)=C1C(=O)OCc1ccccc1,Active,0.3 µM,–,–
CCOC(=O)C1=C(C)NC(C)=C(C(=O)OCc2ccccc2)C1c1sccc1C (stereo unspecified),–,0.5 µM,6.3,Active
C=CCOC(=O)C1=C(C)NC(C)=C(C(=O)OCC=C)C1c1sccc1SCC(=O)OC,Active,1.3 µM,5.89,–
O=c1c(-c2ccc(O)cc2)coc2cc(O)cc(O)c12 [GENISTEIN],–,16.7 µM,–,–
C=CCOC(=O)C1=C(C)NC(C)=C(C(=O)OCC)C1c1sccc1SCC(=O)OC (stereo unspecified),–,1.9 µM,5.72,Active
COC(=O)C1=C(C)NC(C)=C(C(=O)OC)C1c1ccc([N+](=O)[O-])s1,Active,8.3 µM,–,–
CCOC(=O)C1=C(C)NC(C)=C(C(=O)OCc2ccccc2)C1c1sccc1SCC(=O)OC (stereo unspecified),–,0.3 µM,6.52,Active
COC(=O)C1=C(C)NC(C)=C(C(=O)OC)C1c1ccc(C)o1,Active,6 µM,5.22,Not Active
COC(=O)C1=C(C)NC(C)=C(C(=O)OC)C1c1sccc1C,inactive,3.1 µM,5.51,–
CC1=C(C(=O)OCc2ccccc2)C(c2cc(-c3ccccc3)cs2)C(C(=O)OCc2ccccc2)=C(C)N1,Active,16.5 µM,4.8,–
COC(=O)C1=C(C)NC(C)=C(C(=O)OC)C1c1cccs1,–,9.5 µM,5.02,Not Active
